Results published in ChEMBL document CHEMBL1125520, “Improved brain delivery of AZT using a glycosyl phosphotriester prodrug” (1992).

What was measured:
Mus musculus [1] = experiment: In Vivo detection of total AZT in Mice plasma after oral administration of 58.33 mg/kg after 8 hr; type: functional, organism-based; design: dose 58.33 mg/kg
Method in brief: (§1)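 Male Swiss mice (18–20 g, six weeks old) given the test substance or vehicle ([…]) by gavage as a 3 mM solution (1.5 µmol/mouse). Aortic blood was collected into heparinized tubes at 0.5–48 h and centrifuged at 13000g for 10 min. Plasma was stored at -22 °C and analysed by HPLC. Three mice were used per time point, in triplicate. Values were not corrected for recovery.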

Mus musculus [2] = experiment: In Vivo detection of total AZT in Mice brains after oral administration of 58.33 mg/kg after 0.5 hr; type: functional
Method in brief: (§2)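 Male Swiss mice (18–20 g) dosed orally with a 3 mM solution in […] vehicle; decapitated at 0.5–48 h. Brains were homogenized in acetonitrile-water (3:1), centrifuged at 6000g for 40 min at 4 °C, lyophilized, redissolved in water and filtered (0.45 µm). Reversed-phase C18 column-switching HPLC with diode-array detection; standard spiking; vehicle-fed controls. Three mice per point, triplicates.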

Mus musculus [3] = experiment: In Vivo detection in Mice brains after oral administration of 58.33 mg/kg detected in the form of AZT phosphodiester 2 after 8 hr; type: functional
Mus musculus [4] = experiment: In Vivo detection of total AZT in Mice brains after oral administration of 58.33 mg/kg after 1 hr; type: functional; method in brief: as §2
Mus musculus [5] = experiment: In Vivo detection in Mice plasma after oral administration of 58.33 mg/kg detected in the form of AZT 5`-P after 0.5 hr; type: functional, organism-based; design: dose 58.33 mg/kg
Mus musculus [6] = experiment: In Vivo detection in Mice brains after oral administration of 58.33 mg/kg detected in the form of AZT after 0.5 hr; type: functional
Mus musculus [7] = experiment: In Vivo detection in Mice brains after oral administration of 58.33 mg/kg detected in the form of AZT phosphodiester 2 after 48 hr; type: functional
Mus musculus [8] = experiment: In Vivo detection in Mice plasma after oral administration of 58.33 mg/kg detected in the form of AZT after 4 hr; type: functional, organism-based; design: dose 58.33 mg/kg
Mus musculus [9] = experiment: In Vivo detection in Mice plasma after oral administration of 58.33 mg/kg detected in the form of AZT after 8 hr; type: functional, organism-based; design: dose 58.33 mg/kg; method in brief: as §1
Mus musculus [10] = organism: Mus musculus; experiment: (§3) Concentration of external nucleoside in mouse brain; type: functional
Method in brief: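 Crude synaptosomes from three mouse brains were prepared by Gray–Whittaker homogenization in 10% sucrose buffered with 5 mM Tris-HCl, pH 7.4. The 7000g pellet was resuspended and incubated with each nucleoside at 3 mM for 15 min at 37 °C, stopped by cold 10-fold dilution and washed twice. Internal nucleoside was extracted in acetonitrile–water (3:1) and measured by HPLC.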

Mus musculus [11] = experiment: In Vivo detection in Mice plasma after oral administration of 58.33 mg/kg detected in the form of AZT after 0.5 hr; type: functional, organism-based; design: dose 58.33 mg/kg
Mus musculus [12] = experiment: In Vivo detection in Mice brains after oral administration of 58.33 mg/kg detected in the form of AZT phosphodiester 3 after 48 hr; type: functional
Mus musculus [13] = experiment: In Vivo detection in Mice brains after oral administration of 58.33 mg/kg detected in the form of AZT 5`-P after 1 hr; type: functional
Mus musculus [14] = experiment: In Vivo detection in Mice plasma after oral administration of 58.33 mg/kg detected in the form of AZT phosphodiester 3 after 24 hr; type: functional, organism-based; design: dose 58.33 mg/kg; method in brief: as §1
Mus musculus [15] = experiment: In Vivo detection in Mice brains after oral administration of 58.33 mg/kg detected in the form of AZT 5`-P after 24 hr; type: functional
Mus musculus [16] = experiment: In Vivo detection of total AZT in Mice plasma after oral administration of 58.33 mg/kg after 0.5 hr; type: functional, organism-based; design: dose 58.33 mg/kg; method in brief: as §1
Mus musculus [17] = experiment: In Vivo detection in Mice plasma after oral administration of 58.33 mg/kg detected in the form of AZT 5`-P after 48 hr; type: functional, organism-based; design: dose 58.33 mg/kg
Mus musculus [18] = experiment: In Vivo detection in Mice brains after oral administration of 58.33 mg/kg detected in the form of AZT phosphodiester 3 after 0.5 hr; type: functional
Mus musculus [19] = experiment: In Vivo detection of total AZT in Mice plasma after oral administration of 58.33 mg/kg after 4 hr; type: functional, organism-based; design: dose 58.33 mg/kg; method in brief: as §1
Mus musculus [20] = experiment: In Vivo detection in Mice brains after oral administration of 58.33 mg/kg detected in the form of AZT after 4 hr; type: functional
Mus musculus [21] = experiment: In Vivo detection in Mice brains after oral administration of 58.33 mg/kg detected in the form of AZT 5`-P after 4 hr; type: functional
Mus musculus [22] = experiment: In Vivo detection in Mice plasma after oral administration of 58.33 mg/kg detected in the form of AZT phosphodiester 3 after 2 hr; type: functional, organism-based; design: dose 58.33 mg/kg; method in brief: as §1
Mus musculus [23] = experiment: In Vivo detection in Mice brains after oral administration of 41.63 mg/kg detected in the form of AZT phosphodiester 2 after 8 hr; type: functional
Mus musculus [24] = experiment: In Vivo detection in Mice plasma after oral administration of 41.63 mg/kg detected in the form of AZT 5`-P after 1 hr; type: functional, organism-based; design: dose 41.63 mg/kg
Mus musculus [25] = experiment: In Vivo detection of total AZT in Mice brains after oral administration of 41.63 mg/kg after 8 hr; type: functional; method in brief: as §2
Mus musculus [26] = experiment: In Vivo detection in Mice plasma after oral administration of 41.63 mg/kg detected in the form of AZT after 24 hr; type: functional, organism-based; design: dose 41.63 mg/kg
Mus musculus [27] = experiment: In Vivo detection in Mice brains after oral administration of 41.63 mg/kg detected in the form of AZT after 4 hr; type: functional
Mus musculus [28] = experiment: In Vivo detection in Mice plasma after oral administration of 41.63 mg/kg detected in the form of AZT after 0.5 hr; type: functional, organism-based; design: dose 41.63 mg/kg
Mus musculus [29] = experiment: In Vivo detection in Mice brains after oral administration of 41.63 mg/kg detected in the form of AZT after 48 hr; type: functional
Mus musculus [30] = experiment: In Vivo detection in Mice brains after oral administration of 41.63 mg/kg detected in the form of AZT phosphodiester 2 after 2 hr; type: functional
Mus musculus [31] = experiment: In Vivo detection of total AZT in Mice brains after oral administration of 41.63 mg/kg after 24 hr; type: functional; method in brief: as §2
Mus musculus [32] = experiment: In Vivo detection in Mice brains after oral administration of 41.63 mg/kg detected in the form of AZT 5`-P after 8 hr; type: functional
Mus musculus [33] = experiment: In Vivo detection of total AZT in Mice brains after oral administration of 41.63 mg/kg after 4 hr; type: functional; method in brief: as §2
Mus musculus [34] = experiment: In Vivo detection in Mice plasma after oral administration of 41.63 mg/kg detected in the form of AZT 5`-P after 24 hr; type: functional, organism-based; design: dose 41.63 mg/kg
Mus musculus [35] = experiment: In Vivo detection in Mice plasma after oral administration of 41.63 mg/kg detected in the form of AZT 5`-P after 4 hr; type: functional, organism-based; design: dose 41.63 mg/kg
Mus musculus [36] = experiment: In Vivo detection in Mice brains after oral administration of 41.63 mg/kg detected in the form of AZT 5`-P after 0.5 hr; type: functional
Mus musculus [37] = organism: Mus musculus; experiment: as §3; type: functional; remark: listed apart in the source
Method in brief: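 Male Swiss mice (6 weeks, 18–20 g) dosed by oral gavage in saline vehicle at 20 mg/kg AZT or molar equivalent (3 mM, 1.5 µmol/mouse). Brains taken 0.5–48 h post-dose, homogenized in acetonitrile–water 3:1, centrifuged, lyophilized and filtered. Analysed by column-switching C18 HPLC with diode-array detection against spiked standards and vehicle controls. Three mice per time point, triplicates; not recovery-corrected.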

## CCCCCCCCCCCCCCCCOP(=O)(OCCO[C@H]1O[C@H](CO)[C@@H](O)[C@H](O)[C@@H]1O)OCC1OC(n2cc(C)c(=O)[nH]c2=O)CC1N=[N+]=[N-] (some centres not stated)
Mus musculus [1]
  Plasma content: 26.3 nM ml-1
Mus musculus [2]
  Brain content: 38.5 nM ml-1
Mus musculus [3]
  Brain content: 5.3 nM ml-1
Mus musculus [4]
  Brain content: 156.7 nM ml-1
Mus musculus [5]
  Plasma content: 12.1 nM ml-1
Mus musculus [6]
  Brain content: 1.5 nmol/g
Mus musculus [7]
  Brain content: 3.8 nmol/g
Mus musculus [8]
  Plasma content: 2.3 nM ml-1
Mus musculus [9]
  Plasma content: 8.6 nM ml-1
Mus musculus [10]
  External nucleoside: 9100 nM/g
Mus musculus [11]
  Plasma content: 1.6 nM ml-1
Mus musculus [12]
  Brain content: 0 nmol/g
Mus musculus [13]
  Brain content: 147 nmol/g
Mus musculus [14]
  Plasma content: 0 nM ml-1
Mus musculus [15]
  Brain content: 81.3 nmol/g
Mus musculus [16]
  Plasma content: 13.7 nM ml-1
Mus musculus [17]
  Plasma content: 14.2 nM ml-1
Mus musculus [18]
  Brain content: 0 nmol/g
Mus musculus [19]
  Plasma content: 5.3 nM ml-1
Mus musculus [20]
  Brain content: 1 nmol/g
Mus musculus [21]
  Brain content: 114 nmol/g
Mus musculus [22]
  Plasma content: 0 nM ml-1

## Cc1cn([C@H]2C[C@H](N=[N+]=[N-])[C@@H](COP(=O)(O)OCCO[C@H]3O[C@H](CO)[C@@H](O)[C@H](O)[C@@H]3O)O2)c(=O)[nH]c1=O
Mus musculus [23]
  Brain content: 8.9 nmol/g
Mus musculus [24]
  Plasma content: 20 nM ml-1
Mus musculus [25]
  Brain content: 43.1 nM ml-1
Mus musculus [26]
  Plasma content: 0 nM ml-1
Mus musculus [27]
  Brain content: 0.9 nmol/g
Mus musculus [28]
  Plasma content: 31.6 nM ml-1
Mus musculus [29]
  Brain content: 0.8 nmol/g
Mus musculus [30]
  Brain content: 5.2 nM ml-1
Mus musculus [31]
  Brain content: 61.8 nM ml-1
Mus musculus [32]
  Brain content: 33.3 nmol/g
Mus musculus [33]
  Brain content: 68.1 nM ml-1
Mus musculus [34]
  Plasma content: 26.8 nM ml-1
Mus musculus [35]
  Plasma content: 6.7 nM ml-1
Mus musculus [36]
  Brain content: 31 nmol/g
Mus musculus [37]
  External nucleoside: 8000 nM/g
